Reference: ChEMBL document CHEMBL2331091, “Synthesis and pharmacological evaluation of some novel 2-(5-hydroxy-5-trifluoromethyl-4,5-dihydropyrazol-1-yl)-4-(coumarin-3-yl)thiazoles” (2013)
Converted amounts (≈) assume the structure as drawn. The source made the active and inactive calls. The rule behind the calls is not given here.

What was measured:
Format in all cases: functional
[1] = test system: Bacillus subtilis; test: Antibacterial activity against Bacillus subtilis assessed as diameter of growth inhibition zone at 2 mg/ml at 37 degC after 24 hrs by agar well diffusion method; conditions: for zone of inhibition at 2000 µg/mL: read-out: DIZ
[2] = test system: Pseudomonas aeruginosa; test: Antibacterial activity against Pseudomonas aeruginosa assessed as diameter of growth inhibition zone at 2 mg/ml at 37 degC after 24 hrs by agar well diffusion method; conditions: for zone of inhibition at 2000 µg/mL: read-out: DIZ
[3] = test system: Klebsiella aerogenes; test: Antibacterial activity against Klebsiella aerogenes assessed as diameter of growth inhibition zone at 2 mg/ml at 37 degC after 24 hrs by agar well diffusion method; conditions: for zone of inhibition at 2000 µg/mL: read-out: DIZ
[4] = test system: Staphylococcus epidermidis; test: Antibacterial activity against Staphylococcus epidermidis assessed as growth inhibition at 37 degC after overnight incubation by agar well diffusion method
[5] = test system: Escherichia coli; test: Antibacterial activity against Escherichia coli assessed as diameter of growth inhibition zone at 2 mg/ml at 37 degC after 24 hrs by agar well diffusion method; conditions: for zone of inhibition at 2000 µg/mL: read-out: DIZ
[6] = test system: Staphylococcus epidermidis; test: Antibacterial activity against Staphylococcus epidermidis assessed as diameter of growth inhibition zone at 2 mg/ml at 37 degC after 24 hrs by agar well diffusion method; conditions: read-out: DIZ
[7] = test system: Staphylococcus aureus; test: Antibacterial activity against Staphylococcus aureus assessed as growth inhibition at 37 degC after overnight incubation by agar well diffusion method
[8] = test system: Staphylococcus aureus; test: Antibacterial activity against Staphylococcus aureus assessed as diameter of growth inhibition zone at 2 mg/ml at 37 degC after 24 hrs by agar well diffusion method; conditions: read-out: DIZ
[9] = test system: Proteus mirabilis; test: Antibacterial activity against Proteus mirabilis assessed as diameter of growth inhibition zone at 2 mg/ml at 37 degC after 24 hrs by agar well diffusion method; conditions: for zone of inhibition at 2000 µg/mL: read-out: DIZ
[10] = test system: Rattus norvegicus; test: Antiinflammatory activity in Wistar albino rat assessed as inhibition of carrageenan-induced paw edema at 50 mg/kg, po administered 30 mins prior to carrageenan challenge measured after 2 hrs by plethysmometer analysis
Method in brief: (§1)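 Male Wistar albino rats, 200-250 g, five per group, fasted from 12 h before and during the test. Compounds were given orally at 50 mg/kg 30 min before sub-plantar injection of 0.1 ml 1% carrageenan in 0.9% saline into the left hind paw. Tween 80 vehicle controls. Paw volume was read by plethysmometer up to the tibiotarsal mark at 0-4 h. Results are mean ± SEM and % inhibition, ANOVA and Dunnett's test.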

[11] = test system: Rattus norvegicus; test: Antiinflammatory activity in Wistar albino rat assessed as inhibition of carrageenan-induced paw edema at 50 mg/kg, po administered 30 mins prior to carrageenan challenge measured after 1 hr by plethysmometer analysis; method in brief: as §1
[12] = test system: Rattus norvegicus; test: Antiinflammatory activity in Wistar albino rat assessed as inhibition of carrageenan-induced paw edema at 50 mg/kg, po administered 30 mins prior to carrageenan challenge measured after 3 hrs by plethysmometer analysis; method in brief: as §1
[13] = test system: Rattus norvegicus; test: Antiinflammatory activity in Wistar albino rat assessed as inhibition of carrageenan-induced paw edema at 50 mg/kg, po administered 30 mins prior to carrageenan challenge measured after 4 hrs by plethysmometer analysis; method in brief: as §1
[14] = test system: Klebsiella aerogenes; test: Antibacterial activity against Klebsiella aerogenes assessed as growth inhibition at 37 degC after overnight incubation by agar well diffusion method
[15] = test system: Bacillus subtilis; test: Antibacterial activity against Bacillus subtilis assessed as growth inhibition at 37 degC after overnight incubation by agar well diffusion method
[16] = test system: Escherichia coli; test: Antibacterial activity against Escherichia coli assessed as growth inhibition at 37 degC after overnight incubation by agar well diffusion method
[17] = test system: Proteus mirabilis; test: Antibacterial activity against Proteus mirabilis assessed as growth inhibition at 37 degC after overnight incubation by agar well diffusion method
[18] = test system: Pseudomonas aeruginosa; test: Antibacterial activity against Pseudomonas aeruginosa assessed as growth inhibition at 37 degC after overnight incubation by agar well diffusion method
[19] = test system: Rattus norvegicus; test: Antiinflammatory activity in Wistar albino rat assessed as inhibition of carrageenan-induced paw edema at 10 mg/kg, po administered 30 mins prior to carrageenan challenge measured after 1 hr by plethysmometer analysis
[20] = test system: Rattus norvegicus; test: Antiinflammatory activity in Wistar albino rat assessed as inhibition of carrageenan-induced paw edema at 10 mg/kg, po administered 30 mins prior to carrageenan challenge measured after 2 hrs by plethysmometer analysis
[21] = test system: Rattus norvegicus; test: Antiinflammatory activity in Wistar albino rat assessed as inhibition of carrageenan-induced paw edema at 10 mg/kg, po administered 30 mins prior to carrageenan challenge measured after 4 hrs by plethysmometer analysis
[22] = test system: Rattus norvegicus; test: Antiinflammatory activity in Wistar albino rat assessed as inhibition of carrageenan-induced paw edema at 10 mg/kg, po administered 30 mins prior to carrageenan challenge measured after 3 hrs by plethysmometer analysis

| Structure (SMILES) | diameter of the inhibition zone (DIZ) [2] | MIC [4] | zone of inhibition at 2000 µg/mL [6] | MIC [7] | zone of inhibition at 2000 µg/mL [8] | diameter of the inhibition zone (DIZ) [9] | inhibition in vivo at 50 mg/kg [10] | inhibition in vivo at 50 mg/kg [11] | inhibition in vivo at 50 mg/kg [12] | inhibition in vivo at 50 mg/kg [13] | zone of inhibition at 2000 µg/mL [1] | MIC [14] | MIC [15] | MIC [16] | zone of inhibition at 2000 µg/mL [3] | zone of inhibition at 2000 µg/mL [5] | zone of inhibition at 2000 µg/mL [2] | MIC [17] | MIC [18] | zone of inhibition at 2000 µg/mL [9] | other results |
| --- | --- | --- | --- | --- | --- | --- | --- | --- | --- | --- | --- | --- | --- | --- | --- | --- | --- | --- | --- | --- | --- |
| O=c1oc2ccc(Cl)cc2cc1-c1csc(N2N=C(c3ccc(F)cc3)C[C@@]2(O)C(F)(F)F)n1 | inactive | 64 µg/mL (≈ 126 µM) | 14 mm | 32 µg/mL (≈ 62.8 µM) | 4.93 mm | inactive | – | – | – | – | – | – | – | – | – | – | – | – | – | – | diameter of the inhibition zone (DIZ) [1]: inactive; diameter of the inhibition zone (DIZ) [3]: inactive; diameter of the inhibition zone (DIZ) [5]: inactive |
| O=c1oc2ccccc2cc1-c1csc(N2N=C(c3ccc(Br)cc3)C[C@@]2(O)C(F)(F)F)n1 | – | – | – | – | – | – | 70.8% | 76.1% | 35.5% | 25.2% | – | – | – | – | – | – | – | – | – | – | – |
| O=c1oc2ccc(Cl)cc2cc1-c1csc(N2N=C(C(F)(F)F)C[C@@]2(O)C(F)(F)F)n1 | – | – | – | – | – | – | 63.3% | 85.9% | 54.5% | 41.1% | – | – | – | – | – | – | – | – | – | – | – |
| O=c1oc2ccccc2cc1-c1csc(N2N=C(C(F)(F)F)C[C@@]2(O)C(F)(F)F)n1 | – | – | – | – | – | – | 79.2% | 83.1% | 64.8% | 37.9% | – | – | – | – | – | – | – | – | – | – | – |
| O=c1oc2ccc(Br)cc2cc1-c1csc(N2N=C(c3ccc(F)cc3)C[C@@]2(O)C(F)(F)F)n1 | inactive | 64 µg/mL (≈ 115 µM) | 14 mm | 128 µg/mL (≈ 231 µM) | 1.87 mm | inactive | – | – | – | – | 12.4 mm | 256 µg/mL (≈ 462 µM) | 512 µg/mL (≈ 924 µM) | 512 µg/mL (≈ 924 µM) | 11 mm | 11 mm | – | – | – | – | – |
| O=c1oc2ccc(Br)cc2cc1-c1csc(N2N=C(c3ccc(Cl)cc3)C[C@@]2(O)C(F)(F)F)n1 | – | 512 µg/mL (≈ 897 µM) | 12.5 mm | 128 µg/mL (≈ 224 µM) | 2 mm | – | – | – | – | – | 10.3 mm | 8 µg/mL (≈ 14 µM) | 512 µg/mL (≈ 897 µM) | – | 13 mm | – | 8.1 mm | 16 µg/mL (≈ 28 µM) | 128 µg/mL (≈ 224 µM) | 15.1 mm | diameter of the inhibition zone (DIZ) [5]: inactive |
| O=c1oc2ccccc2cc1-c1csc(N2N=C(c3ccc(F)cc3)C[C@@]2(O)C(F)(F)F)n1 | – | 64 µg/mL (≈ 135 µM) | 14 mm | 32 µg/mL (≈ 67.3 µM) | 3.96 mm | – | 56.7% | 74.7% | 22.3% | 18% | 12 mm | 8 µg/mL (≈ 16.8 µM) | 512 µg/mL (≈ 1080 µM) | 2 µg/mL (≈ 4.21 µM) | 12.1 mm | 13 mm | 7.87 mm | 4 µg/mL (≈ 8.41 µM) | 32 µg/mL (≈ 67.3 µM) | 17 mm | – |
| O=c1oc2ccc(Cl)cc2cc1-c1csc(N2N=C(c3ccc(Br)cc3)C[C@@]2(O)C(F)(F)F)n1 | inactive | 512 µg/mL (≈ 897 µM) | 11.2 mm | 64 µg/mL (≈ 112 µM) | 2.07 mm | inactive | – | – | – | – | – | – | – | – | – | – | – | – | – | – | diameter of the inhibition zone (DIZ) [1]: inactive; diameter of the inhibition zone (DIZ) [3]: inactive; diameter of the inhibition zone (DIZ) [5]: inactive |
| O=c1oc2ccc(Br)cc2cc1-c1csc(N2N=C(c3ccc(Br)cc3)C[C@@]2(O)C(F)(F)F)n1 | inactive | 512 µg/mL (≈ 832 µM) | 13.1 mm | 128 µg/mL (≈ 208 µM) | 2.03 mm | inactive | – | – | – | – | – | 512 µg/mL (≈ 832 µM) | – | 256 µg/mL (≈ 416 µM) | 10.5 mm | 10 mm | – | – | – | – | diameter of the inhibition zone (DIZ) [1]: inactive |
| COc1ccc2c(c1)c(CC(=O)O)c(C)n2C(=O)c1ccc(Cl)cc1 [INDOMETHACIN] | – | – | – | – | – | – | – | – | – | – | – | – | – | – | – | – | – | – | – | – | inhibition in vivo at 10 mg/kg [19]: 94.4%; inhibition in vivo at 10 mg/kg [20]: 84.2%; inhibition in vivo at 10 mg/kg [21]: 86.5%; inhibition in vivo at 10 mg/kg [22]: 80.9% |
| C=CC1=C(C(=O)O)N2C(=O)[C@@H](NC(=O)/C(=N\OCC(=O)O)c3csc(N)n3)[C@H]2SC1 [CEFIXIME] | – | 2 µg/mL (≈ 4.41 µM) | 22 mm | 2 µg/mL (≈ 4.41 µM) | 3.9 mm | – | – | – | – | – | 26 mm | 2 µg/mL (≈ 4.41 µM) | 2 µg/mL (≈ 4.41 µM) | 2 µg/mL (≈ 4.41 µM) | 15 mm | 14.1 mm | 10 mm | 2 µg/mL (≈ 4.41 µM) | 2 µg/mL (≈ 4.41 µM) | 20 mm | – |
| O=c1oc2ccccc2cc1-c1csc(N2N=C(c3ccc(Cl)cc3)C[C@@]2(O)C(F)(F)F)n1 | – | 64 µg/mL (≈ 130 µM) | 15.1 mm | 16 µg/mL (≈ 32.5 µM) | 4.5 mm | – | 82.5% | 77.5% | 48% | 55.4% | 15.7 mm | 8 µg/mL (≈ 16.3 µM) | 512 µg/mL (≈ 1040 µM) | 2 µg/mL (≈ 4.07 µM) | 10.1 mm | 13.1 mm | 8.1 mm | 4 µg/mL (≈ 8.13 µM) | 32 µg/mL (≈ 65.1 µM) | 15.2 mm | – |
| O=c1oc2ccc(Cl)cc2cc1-c1csc(N2N=C(c3ccc(Cl)cc3)C[C@@]2(O)C(F)(F)F)n1 | inactive | 512 µg/mL (≈ 973 µM) | 11.2 mm | 64 µg/mL (≈ 122 µM) | 4.13 mm | inactive | 62.5% | 73.2% | 42.1% | 31.5% | – | – | – | – | – | – | – | – | – | – | diameter of the inhibition zone (DIZ) [1]: inactive; diameter of the inhibition zone (DIZ) [3]: inactive; diameter of the inhibition zone (DIZ) [5]: inactive |
| O=c1oc2ccc(Br)cc2cc1-c1csc(N2N=C(C(F)(F)F)C[C@@]2(O)C(F)(F)F)n1 | – | 16 µg/mL (≈ 30.3 µM) | 20.1 mm | 64 µg/mL (≈ 121 µM) | 3.13 mm | – | – | – | – | – | 25 mm | 512 µg/mL (≈ 969 µM) | 8 µg/mL (≈ 15.1 µM) | 128 µg/mL (≈ 242 µM) | 11 mm | 11.9 mm | 9.13 mm | 16 µg/mL (≈ 30.3 µM) | 128 µg/mL (≈ 242 µM) | 17.2 mm | – |
